Laboratory results: ChEMBL document CHEMBL1129935, “Chromophore-modified bis-naphthalimides: synthesis and antitumor activity of bis-dibenz[de,h]isoquinoline-1,3-diones” (J Med Chem, 1997)

Key:
[1] = test system: HT-29; assay: In vitro cytotoxicity against HT-29 (human colon adenocarcinoma) cell line.; format: functional, cell-based
Method in brief: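 Human colon carcinoma HT-29 cells, 3000/well in DMEM with 10% FBS, attached 24 h. Free bases dissolved in DMSO, final DMSO <1%, added as 1:4 serial dilutions. Exposure 72 h at 37 °C, 5% CO2. MTT added for 4 h, formazan solubilized overnight in 25% SDS (pH 2), absorbance read at 550 nm. IC50 taken as concentration giving 50% of control growth.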

[2] = test system: Mus musculus; assay: Median survival time of treated mice (T) compared to controls expressed as a percentage (%T/C) at the dose of 0.8 mg/kg (dose administered intraperitoneally on days 1, 5 and 9).; format: functional; conditions: route intraperitoneal
Method in brief: (§1)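 M5076 murine sarcoma cells (10^6) implanted ip in C57Bl/6 mice. Agent given as its dimethanesulfonate salt dissolved in water. Median survival time (MST) recorded for treated and concurrent control groups. Activity expressed as %T/C, the treated MST as a percentage of the control MST.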

[3] = test system: Mus musculus; assay: Median survival time of Compound on C57B1/6 mice which was implanted intraperitoneally with M5076 murine sarcoma cells at the dose of 1.8 mg/kg (dose administered intraperitoneally on days 1, 5 and 9).; format: functional; conditions: route intraperitoneal; method in brief: as §1
[4] = test system: Mus musculus; assay: Median survival time of treated mice (T) compared to controls expressed as a percentage (%T/C) at the dose of 1.8 mg/kg (dose administered intraperitoneally on days 1, 5 and 9).; format: functional; conditions: route intraperitoneal; method in brief: as §1
[5] = test system: Mus musculus; assay: Median survival time of Compound on C57B1/6 mice which was implanted intraperitoneally with M5076 murine sarcoma cells at the dose of 0.8 mg/kg (dose administered intraperitoneally on days 1, 5 and 9).; format: functional; conditions: route intraperitoneal; method in brief: as §1
[6] = test system: Mus musculus; assay: Median survival time of treated mice (T) compared to controls expressed as a percentage (%T/C) at the dose of 1.2 mg/kg (dose administered intraperitoneally on days 1, 5 and 9).; format: functional; conditions: route intraperitoneal; method in brief: as §1
[7] = test system: Mus musculus; assay: Median survival time of Compound on C57B1/6 mice which was implanted intraperitoneally with M5076 murine sarcoma cells at the dose of 1.2 mg/kg (dose administered intraperitoneally on days 1, 5 and 9).; format: functional; conditions: route intraperitoneal; method in brief: as §1
[8] = test system: Mus musculus; assay: Median survival time of Compound on C57B1/6 mice which was implanted intraperitoneally with M5076 murine sarcoma cells at the dose of 7.5 mg/kg (dose administered intraperitoneally on days 1, 5 and 9).; format: functional; conditions: route intraperitoneal
Method in brief: (§2)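 M5076 murine sarcoma, 10^6 cells implanted intraperitoneally into C57Bl/6 mice. Median survival time recorded for treated (T) and control (C) groups. %T/C calculated as the treated median survival relative to the control median survival, times 100.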

[9] = test system: Mus musculus; assay: Median survival time of treated mice (T) compared to controls expressed as a percentage (%T/C) at the dose of 5.0 mg/kg (dose administered intraperitoneally on days 1, 5 and 9).; format: functional; conditions: route intraperitoneal; method in brief: as §2
[10] = test system: Mus musculus; assay: Median survival time of Compound on C57B1/6 mice which was implanted intraperitoneally with M5076 murine sarcoma cells at the dose of 2.2 mg/kg (dose administered intraperitoneally on days 1, 5 and 9).; format: functional; conditions: route intraperitoneal; method in brief: as §2
[11] = test system: Mus musculus; assay: Median survival time of Compound on C57B1/6 mice which was implanted intraperitoneally with M5076 murine sarcoma cells at the dose of 3.3 mg/kg (dose administered intraperitoneally on days 1, 5 and 9).; format: functional; conditions: route intraperitoneal; method in brief: as §2
[12] = test system: Mus musculus; assay: Median survival time of treated mice (T) compared to controls expressed as a percentage (%T/C) at the dose of 3.3 mg/kg (dose administered intraperitoneally on days 1, 5 and 9).; format: functional; conditions: route intraperitoneal; method in brief: as §2
[13] = test system: Mus musculus; assay: Median survival time of Compound on C57B1/6 mice which was implanted intraperitoneally with M5076 murine sarcoma cells at the dose of 5.0 mg/kg (dose administered intraperitoneally on days 1, 5 and 9).; format: functional; conditions: route intraperitoneal; method in brief: as §2
[14] = test system: Mus musculus; assay: Median survival time of treated mice (T) compared to controls expressed as a percentage (%T/C) at the dose of 7.5 mg/kg (dose administered intraperitoneally on days 1, 5 and 9).; format: functional; conditions: route intraperitoneal; method in brief: as §2
[15] = test system: Mus musculus; assay: Median survival time of treated mice (T) compared to controls expressed as a percentage (%T/C) at the dose of 2.2 mg/kg (dose administered intraperitoneally on days 1, 5 and 9).; format: functional; conditions: route intraperitoneal; method in brief: as §2

| Compound | IC50 [1] [nM] | also measured |
| --- | --- | --- |
| O=C1c2cccc3cc4ccccc4c(c23)C(=O)N1CCCCNCCCN1C(=O)c2cccc3cc4ccccc4c(c23)C1=O | 70 |  |
| O=C1c2cccc3cc4ccccc4c(c23)C(=O)N1CCNCCCCCNCCN1C(=O)c2cccc3cc4ccccc4c(c23)C1=O | 9 |  |
| O=C1c2cccc3cc4ccccc4c(c23)C(=O)N1CCNCCCNCCN1C(=O)c2cccc3cc4ccccc4c(c23)C1=O | 4 | T/C [2]: 143%; MST [3]: 31.2 days; T/C [4]: 143%; MST [5]: 31.5 days; T/C [6]: 155%; MST [7]: 34 days |
| O=C1c2cccc3cc4ccccc4c(c23)C(=O)N1CCNCCNCCN1C(=O)c2cccc3cc4ccccc4c(c23)C1=O | 9 |  |
| O=C1c2cccc3cc4ccccc4c(c23)C(=O)N1CCNCCCCNCCN1C(=O)c2cccc3cc4ccccc4c(c23)C1=O | 41 |  |
| CN(CCN(C)CCN1C(=O)c2cccc3cc4ccccc4c(c23)C1=O)CCN1C(=O)c2cccc3cc4ccccc4c(c23)C1=O | 75 |  |
| O=C1c2cccc3cc4ccccc4c(c23)C(=O)N1CCCNCCNCCCN1C(=O)c2cccc3cc4ccccc4c(c23)C1=O | 95 |  |
| O=C1c2cccc3cc4c([N+](=O)[O-])cccc4c(c23)C(=O)N1CCNCCNCCN1C(=O)c2cccc3cc4c([N+](=O)[O-])cccc4c(c23)C1=O | 95 |  |
| O=C1c2cccc3cc4ccccc4c(c23)C(=O)N1CCCNCCN1C(=O)c2cccc3cc4ccccc4c(c23)C1=O | 2000 |  |
| CN(C)CCN1C(=O)c2cccc3cc(N)cc(c23)C1=O [AMONAFIDE] | 3000 |  |
| O=C1c2cccc3cc4ccccc4c(c23)C(=O)N1CCN1CCCN(CCN2C(=O)c3cccc4cc5ccccc5c(c34)C2=O)C1 | 2 |  |
| CN(CCCN1C(=O)c2cccc3cc4ccccc4c(c23)C1=O)CCCN1C(=O)c2cccc3cc4ccccc4c(c23)C1=O | 19 |  |
| O=C1c2cccc3cc4ccccc4c(c23)C(=O)N1CCCNCCCCNCCCN1C(=O)c2cccc3cc4ccccc4c(c23)C1=O | 200 |  |
| CN(C)CCN1C(=O)c2cccc3cc4ccccc4c(c23)C1=O [AZONAFIDE] | 140 |  |
| O=C1c2cccc3cccc(c23)C(=O)N1CCNCCCNCCN1C(=O)c2cccc3cccc(c23)C1=O [ELINAFIDE] | 14 | MST [8]: 21 days; T/C [9]: 102%; MST [10]: 21.5 days; MST [11]: 21.5 days; T/C [12]: 91%; MST [13]: 24 days; T/C [14]: 89%; T/C [15]: 91% |
| O=C1c2cccc3cc4c([N+](=O)[O-])cccc4c(c23)C(=O)N1CCNCCCNCCN1C(=O)c2cccc3cc4c([N+](=O)[O-])cccc4c(c23)C1=O | 35 |  |
| O=C1c2cccc3cc4ccccc4c(c23)C(=O)N1CCCNCCCNCCCN1C(=O)c2cccc3cc4ccccc4c(c23)C1=O | 90 |  |
| O=C1c2cccc3cc4ccccc4c(c23)C(=O)N1CCCNCCCN1C(=O)c2cccc3cc4ccccc4c(c23)C1=O | 20 |  |
| CN(C)CCN1C(=O)c2cccc3cc([N+](=O)[O-])cc(c23)C1=O [MITONAFIDE] | 600 |  |
| O=C1c2cccc3cc4ccccc4c(c23)C(=O)N1CCNCCN1C(=O)c2cccc3cc4ccccc4c(c23)C1=O | 30 |  |
